NPY-Y1 PAM-ag – NPY-Y1 receptor potentiators or agonists, primary screen, cell-based. NPY-Y1 expressing cells, potentiator/agonist activation. activation, % at 3.6 µM. 220,000 tested, 0.37% active. AID 1304, 2008; in the data active = activation above about 33%, passing the limit was not always enough;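 note: cells stimulated with NPY at EC10 then isoproterenol at EC100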
Target sequence (P25929 whole entry, looked up): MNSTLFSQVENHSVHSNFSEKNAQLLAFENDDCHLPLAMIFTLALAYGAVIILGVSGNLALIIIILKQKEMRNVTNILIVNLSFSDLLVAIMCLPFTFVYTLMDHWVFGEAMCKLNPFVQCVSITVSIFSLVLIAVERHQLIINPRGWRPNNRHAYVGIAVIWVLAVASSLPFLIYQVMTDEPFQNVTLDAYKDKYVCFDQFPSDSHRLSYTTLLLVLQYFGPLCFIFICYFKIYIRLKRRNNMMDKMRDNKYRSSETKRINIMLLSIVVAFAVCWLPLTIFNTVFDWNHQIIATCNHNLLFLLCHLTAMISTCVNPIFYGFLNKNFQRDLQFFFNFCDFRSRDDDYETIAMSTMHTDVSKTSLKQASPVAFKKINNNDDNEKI
Cl transport mod – KCC2 cotransporter modulators, thallium flux, primary screen, cell-based, HEK293 KCC2, FluoZin-2 fluorescence, MLSMR. Solute carrier family 12 member 5 (Homo sapiens), Q9H2X9. KCC2 cells, thallium flux FluoZin-2 fluorescence. B-score of Tl+ flux slope (higher = more flux/activation; lower = inhibition) at 10 µM. 190,000 tested, 2.2% active. AID 1456, 2008;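 active = thallium flux slope and its plate-corrected score both differing from the plate sample mean at a set confidence after two filtering rounds, in either direction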;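 note: slope of fluorescence scaled to starting intensity during 10 to 20 s after thallium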
NPY Y1 blocker – NPY-Y1 receptor antagonists, primary screen, cell-based; Neuropeptide Y receptor type 1 (Homo sapiens), P25929; 200,000 tested, 1% active; AID 1040, 2008; HEK293-CNG Y1 cells, membrane potential fluorescence; NPY at EC95, then isoproterenol; inhibition, % at 3.6 µM;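 active = inhibition above the campaign mean inhibition of all tested compounds plus 3 SD, cut at about 20% in these data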
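Benchmarks – high control isoproterenol alone, low control NPY with isoproterenol · Material – HEK293 Y1/CNG channel cell line · Times – dye 3 h, compound 60 min room temperature, stimulation 45 min · Probe or stimulus – NPY (25 nM), isoproterenol (1 µM), Ro 20-1724 (25 µM) · Evaluation – % inhibition of NPY effect · Signal – fluorescence, membrane potential probe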
NPY-Y2 PAM-ag – NPY-Y2 potentiators or agonists, primary screen, cell-based | Neuropeptide Y receptor type 2 (Homo sapiens), P49146 | cells expressing NPY-Y2, potentiator/agonist read-out | activation, % at 3.6 µM | 220,000 tested, 0.45% active; in the data active = activation above about 27%;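 note: cells stimulated with NPY near EC25 plus isoproterenol at EC100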
Target sequence (P49146 whole entry, looked up): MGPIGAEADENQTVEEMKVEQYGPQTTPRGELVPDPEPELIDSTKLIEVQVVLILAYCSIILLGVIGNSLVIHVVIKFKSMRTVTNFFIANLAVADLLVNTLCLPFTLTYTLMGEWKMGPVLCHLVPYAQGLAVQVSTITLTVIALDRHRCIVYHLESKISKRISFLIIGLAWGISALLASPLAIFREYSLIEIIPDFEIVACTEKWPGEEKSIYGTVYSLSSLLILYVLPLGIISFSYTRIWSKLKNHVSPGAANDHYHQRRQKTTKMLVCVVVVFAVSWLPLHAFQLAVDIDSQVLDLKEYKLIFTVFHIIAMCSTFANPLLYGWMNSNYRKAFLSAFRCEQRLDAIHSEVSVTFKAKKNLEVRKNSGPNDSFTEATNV
Furin inh – human furin inhibitors, primary screen, biochemical, fluorescence intensity; AID 463115, 2010; inhibition, % at 20 µM or 30 µM; P09958; 220,000 tested, 0.061% active; purified furin, fluorogenic substrate cleavage; in the data active = inhibition above about 25%
NPY Y2 blocker – NPY-Y2 receptor antagonists, primary screen, cell-based. AID 793, 2007. NPY-Y2 expressing cells, antagonist mode. inhibition, % at 2.7 µM. 140,000 tested, 0.99% active; in the data active = inhibition above about 17%
KCC2 secondary – KCC2 modulators in sodium-free buffer, confirmation, cell-based, HEK293 KCC2, thallium flux, secondary assay | 3,700 tested, 15% active | normalised thallium flux (F/F0 slope) at 10 µM | FluoZin2 fluorescence; stronger effect = higher value | shares compounds with Cl transport mod;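 active = thallium flux slope above the same plate's solvent-only control mean plus 3 SD; inconclusive = the two replicate wells disagree; inactive = no significant difference from solvent-only control wells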
KCC2 bumet counter – thallium flux persisting under bumetanide in KCC2 cells, confirmation, counter-screen for KCC2 modulator project, cell-based, HEK293 KCC2, FluoZin2, secondary assay 3 | shares compounds with Cl transport mod | HEK293-KCC2 + bumetanide/ouabain; stronger effect = higher value | normalized thallium flux at 10 µM | 3,700 tested, 49% active;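 active = thallium entry rate above the same plate's blocked-transporter control wells by more than 3 SD; inconclusive = the two repeat wells disagree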;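 note: raw slope of fluorescence over initial fluorescence between 10 and 20 s after thallium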
KCC2 secondary2 – KCC2 modulators without ouabain present, confirmation, cell-based, HEK293 KCC2, thallium flux, FluoZin2, secondary assay 2; shares compounds with Cl transport mod; thallium flux FluoZin2 fluorescence; actives lie on both sides; F/F0 rise rate, 10–20 s post-thallium; normalized thallium flux at 10 µM; 3,700 tested, 23% active;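 active = thallium flux slope more than 3 SD above or below the plate's solvent-only control mean, mostly below; inconclusive = the two repeat wells disagreed; inactive = no significant shift from solvent-only controls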
HEK293 Tl flux – thallium flux modulation in parental HEK cells, confirmation, counter-screen for KCC2 modulator project, cell-based, counterscreen 1; shares compounds with Cl transport mod; AID 1716, 2009; HEK293 parental cells, thallium flux FluoZin2, ouabain; baseline-ratio fluorescence slope, 10–20 s after thallium; thallium flux rate (normalised fluorescence) at 10 µM; 3,700 tested, 46% active;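 active = thallium flux rate significantly above the same plate's solvent-only control wells, beyond their mean plus 3 SD; inconclusive = the two replicate wells gave conflicting results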
KCC2 retest ouab – KCC2 inhibitors and activators, ouabain retest, confirmation, HEK-KCC2 cells; shares compounds with Cl transport mod; raw Tl+ flux slope (below DMSO = inhibition, above = activation) at 10 µM; HEK293-KCC2, thallium flux FluoZin2 fluorescence; bidirectional: low = inhibitor, high = activator; 3,700 tested, 48% active;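 active = thallium flux slope beyond 3 SD from same-plate DMSO control mean in most replicates, usually higher, sometimes lower; inconclusive = repeat tests gave conflicting results; inactive = no significant difference from controls in most replicates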;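 note: slope of initial-normalized fluorescence between seconds 10 and 20 after thallium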
HEK counter2 – native HEK Tl+ uptake effects, second counter-screen – HEK cells, counterscreen 2, counter-screen for KCC2 modulator project, confirmation; shares compounds with Cl transport mod; HEK293 parental, thallium flux FluoZin-2 fluorescence slope; thallium flux slope at 10 µM; 3,700 tested, 33% active; AID 1718, 2009;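 active = thallium flux slope above the same plate's solvent-control mean plus 3 SD in both duplicate wells; inconclusive = duplicate wells that disagreed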;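 note: run without ouabain in cells lacking the KCC2 cotransporter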
Numbers stand for hits; 0 = inactive; ? = inconclusive; - = not tested or not shown. Rows were chosen to be rich in hits. Some 3.7% of all compounds tested hit in one or more screens of this group.

SMILES | NPY-Y1 PAM-ag | Cl transport mod | NPY Y1 blocker | NPY-Y2 PAM-ag | Furin inh | NPY Y2 blocker | KCC2 secondary | KCC2 bumet counter | KCC2 secondary2 | HEK293 Tl flux | KCC2 retest ouab | HEK counter2
Cc1ccc(Cn2nnc3c(=O)[nH]c(C(=O)NCc4ccco4)nc32)cc1 | 0 | 0 | 0 | 0 | 0 | 0 | - | - | - | - | - | -
O=C(Cc1csc(-c2ccccc2)n1)NCc1ccccc1F | 0 | 0 | 0 | 0 | 0 | 0 | - | - | - | - | - | -
COCCNC(=O)CN(c1cc(C(F)(F)F)ccc1Cl)S(C)(=O)=O | 0 | -4 | 0 | 0 | 0 | 0 | 0 | ? | 0 | ? | 0 | 0
CC(=O)Nc1nn(C)c2nc(C)cc(C)c12 | 0 | 0 | 0 | 0 | 0 | - | - | - | - | - | - | -
O=C(/C=C/c1ccccc1)NCCSCc1ccccc1Cl | 0 | -3.78 | 0 | 0 | 0 | 0 | 0 | 0 | 0 | 0 | 0.0174 | 0
Cc1cccc(OCC(=O)Nc2nonc2NC(=O)COc2cccc(C)c2)c1 | 0 | 0 | 0 | 0 | 0 | 0 | - | - | - | - | - | -
CC(C)Cn1c(SCC(=O)NC(=O)Nc2ccc3c(c2)OCCO3)nc2ccccc2c1=O | 0 | 17 | 0 | 0 | 0 | 0 | 0.014 | 0.044 | 0 | ? | 0.039 | ?
NC1=NC2CS(=O)(=O)CC2S1 (stereo unspecified) | 0 | 0 | 0 | 0 | 0 | 0 | - | - | - | - | - | -
O=c1ccc(-c2n[nH]c(=S)n2-c2ccc(F)c(Cl)c2)n[nH]1 | 0 | 0 | 0 | 0 | 0 | - | - | - | - | - | - | -
O=c1cc(-c2ccccc2)nc2cc(-c3ccco3)[nH]n12 | 0 | 3.91 | - | 0 | 0 | - | ? | 0.014 | 0 | 0.0113 | ? | 0
C/C(=N\Nc1nc2ccccc2[nH]1)c1ccc2c(c1)OCCO2 | 0 | 0 | 0 | 0 | 0 | - | - | - | - | - | - | -
CC(=O)Nc1cc(-c2ccccc2)nn1Cc1ccc(Cl)cc1 | 0 | 0 | 0 | 0 | 0 | 0 | - | - | - | - | - | -
O=C(COC(=O)/C=C/c1ccc(S(=O)(=O)N2CCc3ccccc32)cc1)NC1CCS(=O)(=O)C1 (stereo unspecified) | 0 | 0 | 0 | 0 | 0 | - | - | - | - | - | - | -
CC1(c2cccs2)CC(c2cccs2)=C(C#N)C(=O)N1 (stereo unspecified) | 0 | 5.2 | 0 | 0 | 0 | 0 | 0 | 0 | 0 | 0.0059 | 0 | 0
COc1cc(OC)c(OC)cc1/C=N/N(C)c1ccccc1 | 0 | 0 | 0 | 0 | 0 | 0 | - | - | - | - | - | -
Nc1nc(CN2CCN(c3cccc(Cl)c3)CC2)nc(N2CCCc3ccccc32)n1 | 0 | - | 0 | 0 | 0 | 0 | - | - | - | - | - | -
CSC(=NCc1ccc(F)cc1)NS(=O)(=O)c1cccs1 | 0 | -3.77 | 0 | 0 | 0 | 0 | 0 | ? | 0.0252 | 0 | 0.0151 | 0
NC(=O)CSc1nnc(-c2cc(-c3ccc(Cl)cc3)nc3ccccc23)o1 | 0 | 0 | 0 | 0 | 0 | - | - | - | - | - | - | -
COc1ccc(NC(=S)N/C(=N/S(=O)(=O)c2ccc(C)cc2)c2ccccc2)cc1 | 0 | 4.18 | 0 | 0 | 0 | - | ? | 0.02 | 0 | 0.0129 | 0.0262 | 0
O=S(=O)(NCc1cccc(C(F)(F)F)c1)NCc1ccccc1F | 0 | 0 | 0 | 0 | 0 | - | - | - | - | - | - | -
Cc1ccc(-c2csc3ncnc(N4CCN(C(=O)c5ccccc5)CC4)c23)cc1 | 0 | 0 | 0 | 0 | 0 | 0 | - | - | - | - | - | -
COc1ccc(N2C(=O)C(OC(C)=O)C2c2ccc(C)cc2)cc1 (stereo unspecified) | 0 | 0 | 0 | 0 | 0 | 0 | - | - | - | - | - | -
Cc1ccc2c(Cl)cc(Cl)c(OCC(=O)NC3CCS(=O)(=O)C3)c2n1 (stereo unspecified) | 0 | 10 | 0 | 0 | 0 | - | 0 | 0.019 | 0 | 0.016 | 0.022 | 0.015
C/C(=N\NC(=O)c1cc(-c2ccc(C)s2)[nH]n1)c1ccco1 | 0 | 0 | 0 | 0 | 0 | 0 | - | - | - | - | - | -
C/C(=N\NC(=O)c1cccc([N+](=O)[O-])c1)c1cccs1 | 0 | 3.8 | - | 0 | 0 | - | 0 | 0.023 | 0 | 0.017 | ? | ?
SMILES | NPY-Y1 PAM-ag | Cl transport mod | NPY Y1 blocker | NPY-Y2 PAM-ag | Furin inh | NPY Y2 blocker | KCC2 secondary | KCC2 bumet counter | KCC2 secondary2 | HEK293 Tl flux | KCC2 retest ouab | HEK counter2
O=C(C1CCN(S(=O)(=O)c2cccs2)CC1)N1CCc2ccccc2C1 | 0 | -4.1 | 0 | 0 | 0 | 0 | 0 | 0 | 0.024 | 0 | 0.018 | 0
CCSc1nc2c(cnn2-c2ccccc2)c(=O)n1N | 0 | 4.6 | - | 0 | 0 | - | 0 | 0.02 | 0 | 0.01 | 0.034 | 0.011
O=C(NCc1cccnc1)c1ccc(COc2ccc(Cl)cc2Cl)o1 | 0 | -4.4 | 0 | 0 | 0 | - | 0 | 0 | 0.029 | 0 | 0.015 | 0
N#CCCN(Cc1cccnc1)C(=S)NC(=O)c1ccc(S(=O)(=O)N2CCCC2)cc1 | 0 | 0 | 0 | 0 | 0 | - | - | - | - | - | - | -
CC12CCC(C(=O)Nc3ccncc3)(CC1O)C2(C)C (stereo unspecified) | 0 | 0 | - | 0 | 0 | - | - | - | - | - | - | -
COC(=O)/C=C/c1ccc(OC(=O)c2ccncc2)cc1 | 0 | 0 | 0 | 0 | 0 | 0 | - | - | - | - | - | -
CCOP(=O)(c1ccccc1)c1nc(-c2ccc(F)cc2)oc1N1CCCCC1 (stereo unspecified) | 0 | -2.9 | 0 | 0 | 0 | 0 | 0 | 0 | 0 | ? | ? | 0

Bioassay records deposited in PubChem BioAssay by several laboratories.
